Published values collected from several papers.
Dipeptidyl peptidase 8: Dipeptidyl peptidase 8 (Homo sapiens, UniProt Q6V1X1)
Nos1: Nitric oxide synthase 1 (Nos1, Rattus norvegicus, UniProt P29476)
HDAC8: Histone deacetylase 8 (HDAC8, Homo sapiens, UniProt Q9BY41)
PRKCA: Protein kinase C alpha type (PRKCA, Homo sapiens, UniProt P17252)

CN(C)C(=O)COC(=O)Cc1ccc(OC(=O)c2ccc(NC(=N)N)cc2)cc1  inhibition (Dipeptidyl peptidase 8; enzyme activity; inhibitor; 10 µM): 8%
c1ccc(C(NCCNC(c2ccccc2)c2ccccc2)c2ccccc2)cc1  inhibition (Nos1; enzyme activity; inhibitor; 10 µM): 6%
N#Cc1ccc(NCCNCC(=O)N2N=CCC2C#N)nc1 (stereo not shown)  inhibition (Dipeptidyl peptidase 8; enzyme activity; inhibitor; 100 µM): 81%
O=c1ccc2ccc3occc3c2o1  inhibition (HDAC8; enzyme activity; inhibitor; 10 µM): 33.9%
C#Cc1n[nH]c2c(-c3cn([C@@H](C)c4ccccc4)c(=O)[nH]c3=O)cc(F)cc12  inhibition (PRKCA; enzyme activity; inhibitor; 0.1 µM): 9.6%
Cn1cc(-c2cccc(N3CCc4c(sc5c4CC(C)(C)C5)C3=O)c2CO)cc(Nc2ccncn2)c1=O  inhibition (PRKCA; enzyme activity; inhibitor; 1 µM): 5%
COc1c2ccoc2cc2oc(=O)ccc12  inhibition (HDAC8; enzyme activity; inhibitor; 10 µM): 34.4%
CCOC(=O)c1ccc(OC(=O)CCCCCNC(=N)N)cc1  inhibition (Dipeptidyl peptidase 8; enzyme activity; inhibitor; 10 µM): 13%
C#Cc1n[nH]c2c(-c3cn(C(C)c4ccccn4)c(=O)[nH]c3=O)cc(F)cc12 (stereo not shown)  inhibition (Tyrosine-protein kinase Yes (YES1, Homo sapiens, UniProt P07947); enzyme activity; inhibitor; 1 µM): -0.2%
CCN(CC)CCCC[C@H](NC(=O)[C@H](CC(C)C)NC(=O)[C@H](C)NC(=O)[C@H](Cc1ccccc1)NC(=O)c1ccc(C(C)(C)C)cc1)C(=O)N[C@@H](CO)C(=O)OC  inhibition (Mu-type opioid receptor (OPRM1, Homo sapiens, UniProt P35372); ligand displacement; radioligand; 10 µM): 51%
N=C(N)c1ccc2cc(OC(=O)c3ccc(N=C(N)N)cc3)ccc2c1  inhibition (Ubiquitin carboxyl-terminal hydrolase 8 (USP8, Homo sapiens, UniProt P40818); enzyme activity; inhibitor; 10 µM): 5%
C[C@H](C(=O)N[C@H]1COc2ccccc2[C@@H]1S(C)(=O)=O)c1ccc(F)cc1  inhibition (Nos1; enzyme activity; inhibitor; 10 µM): 6%
COc1cc(Nc2ncc(F)c(Nc3ccc4c(n3)NC(=O)C(C)(C)O4)n2)cc(OC)c1OC  inhibition (Cyclin-dependent kinase 11B (CDK11B, Homo sapiens, UniProt P21127); binding; competition with immobilised ligand; 10 µM): 0%
Cn1cc(-c2cc(F)cc(N3CCn4c(cc5c4CCCC5)C3=O)c2CO)cc(Nc2ccc(N3CCN(C4COC4)CC3)cn2)c1=O  inhibition (Testis-specific serine/threonine-protein kinase 2 (TSSK2, Homo sapiens, UniProt Q96PF2); enzyme activity; inhibitor; 0.1 µM): 17%
CN(CCN1CCC(OC(=O)Nc2ccccc2-c2ccccc2)CC1)C(=O)c1ccc(CN2CCC(C(N)=O)CC2)cc1  inhibition (Substance-K receptor (TACR2, Homo sapiens, UniProt P21452); ligand displacement; radioligand; 1 µM): 1%
O=C(CNC(=O)c1coc(-c2ccccc2O)n1)Nc1ccccc1  inhibition (Histone deacetylase 1 (HDAC1, Homo sapiens, UniProt Q13547); enzyme activity; inhibitor; 20 µM): 26%
